Here are results for 19 molecules from ChEMBL document CHEMBL1121405, “Antihypertensive indole derivatives of phenoxypropanolamines with beta-adrenergic receptor antagonist and vasodilating activity” (1980).

The term inhibition denotes the change of the read-out against control, counted positive when it falls. Higher therefore signals a strong effect.

In assay [1] the test system is Rattus norvegicus. Put plainly: Vasodilator activity in ganglion blocked rats. Values denote percent change in mean arterial blood pressure 30 minutes after dosing rats at 3 mg/kg intravenously. Type of assay: functional. Conditions: route intravenous. A digest of the protocol:
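Male Wistar rats (275-450 g), urethane 800 mg/kg plus chloralose 60 mg/kg ip, then chlorisondamine 2.5 mg/kg ip for ganglion block. Angiotensin II infused iv at 0.25 or 0.35 μg/min to a new steady pressure. Drug given iv over 3 min; femoral mean arterial pressure recorded at 30 min as % change ± SEM.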

For assay [2], the species on record is Rattus norvegicus. Put plainly: Intrinsic sympathomimetic action in reserpinized rats. It counts as functional. The method in brief:
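Reserpinized rats given 0.3 mg/kg iv. Read-out is increase in heart rate (bpm), mean ± SEM, n = 3-6.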

The test system of assay [3] is Rattus norvegicus. The assay is described as follows: Antihypertensive activity in spontaneously hypertensive rats after peroral administration. Type of assay: functional. A digest of the protocol:
(§1)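 SHR, 3-day test. After about 20 min prewarming at 37 °C, indirect systolic pressure by tail cuff at 0 (control), 22, 24, 26 and 46 h. Oral dosing at 0 and 22 h, at 100 mg/kg unless footnoted otherwise. Groups of five rats; maximum mean fall from the control reading is rated in bands (<25, 25-34, 35-44, ≥45 mmHg).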

The subject of assay [4] is Rattus norvegicus. The assay is described as follows: Antihypertensive activity in spontaneously hypertensive rats after peroral administration,. It counts as functional. A digest of the protocol:
as §1

In assay [5] the target is T1, Adrenergic receptor beta (Rattus norvegicus) (UniProt P18090+P10608+P26255). Put plainly: The compound was tested for beta-adrenergic receptor blockade activity in conscious normotensive rats at a dose of 2 mg/kg. Type of assay: functional, organism-based. More on the design: dose 2 mg/kg.
Assay [6] concerns the target T1, Adrenergic receptor beta (Rattus norvegicus). The assay is described as follows: Beta-adrenergic receptor blockade activity in conscious normotensive rats at a dose of 0.5 mg/kg. It counts as functional, organism-based. More on the design: dose 0.5 mg/kg.
Assay [7] concerns Rattus norvegicus. Put plainly: The compound was tested for antihypertensive activity in spontaneously hypertensive rats after peroral administration, Activity value is <25 mmHg. It counts as functional. A digest of the protocol:
as §1

Assay [8] has as its system Rattus norvegicus. The assay is described as follows: The compound was tested for antihypertensive activity in spontaneously hypertensive rats after peroral administration. Activity value is 35-44 mmHg. Type of assay: functional. A digest of the protocol: as §1
In assay [9] the test system is Rattus norvegicus. Put plainly: The compound was tested for antihypertensive activity in spontaneously hypertensive rats after peroral administration, dosed at 30 mg/kg. It counts as functional. Conditions: route oral. The method in brief: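 Conscious spontaneously hypertensive rats, groups of five per compound. Given orally at 0 and 22 h. Before tail-cuff readings, rats were prewarmed to 37 °C for about 20 min. Indirect systolic pressure was read at 0 (control), 22, 24, 26 and 46 h. Activity was scored from the maximum mean fall from control: under 25 mmHg (±), 25-34 (+), 35-44 (++), 45 mmHg and over (+++).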

Turning to `CSc1ccccc1OCC(O)CNC(C)(C)Cc1c[nH]c2ccccc12` (configuration not stated), in the assay on Rattus norvegicus [1], the “Delta MAP” value is reported as -29%.
In the assay listed under Rattus norvegicus [2], `CC(C)(Cc1c[nH]c2ccccc12)NCC(O)COc1ccccc1N` (configuration not stated) returned an Activity of 105 beats min-1. The Actvity in the assay on Rattus norvegicus [3] is 44 mmHg. In addition, in the assay with Rattus norvegicus [1], the “Delta MAP” value is listed as -11%.
In turn, `CCC(C)c1ccccc1OCC(O)CNC(C)(C)Cc1c[nH]c2ccccc12` (configuration not stated) displayed an Activity in the assay listed under Rattus norvegicus [2] of -8 beats min-1. Moreover, the “Delta MAP” value in the assay with Rattus norvegicus [1] is 22%. In the assay with Rattus norvegicus [4], this molecule had an Actvity of less than 25 mmHg.
Take `CC(C)(Cc1c[nH]c2ccccc12)NCC(O)COc1ccccc1C(F)(F)F` (configuration not stated): in the assay filed under Rattus norvegicus [2], the Activity turned out to be 88 beats min-1. Besides, in the assay with Rattus norvegicus [3], the Actvity was 44 mmHg. The “Delta MAP” value in the assay with Rattus norvegicus [1] was -34%.
Molecule `CC(C)NCC(O)COc1cccc2ccccc12` (configuration not stated) [PROPRANOLOL] yielded an Actvity in the assay with Rattus norvegicus [3] of less than 25 mmHg.
In turn, `Cc1ccccc1OCC(O)CNC(C)(C)Cc1c[nH]c2ccccc12` (configuration not stated) gave an Activity in the assay filed under Rattus norvegicus [2] of 100 beats min-1. The same molecule registered an Actvity with Rattus norvegicus [3] of 34 mmHg. The “Delta MAP” value in the assay with Rattus norvegicus [1] was -18%.
In the assay filed under Rattus norvegicus [2], `CC(C)(Cc1c[nH]c2ccccc12)NCC(O)COc1ccccc1C#N` (configuration not stated) [BUCINDOLOL] came in with an Activity of 77 beats min-1. The molecule further displayed an inhibition in [5] of 71%. Further, the Actvity in the assay with Rattus norvegicus [3] was determined as 45 mmHg. In the assay with Rattus norvegicus [1], the “Delta MAP” value is listed as -26%.
`Cc1cc(S(C)(=O)=O)ccc1OCC(O)CNC(C)(C)Cc1c[nH]c2ccccc12` (configuration not stated) yielded an Actvity in the assay with Rattus norvegicus [3] of less than 25 mmHg. Besides, the “Delta MAP” value in the assay on Rattus norvegicus [1] is recorded as -8%.
`CC(C)(Cc1c[nH]c2ccccc12)NCC(O)COc1ccccc1` (configuration not stated) displayed an Activity in the assay filed under Rattus norvegicus [2] of 141 beats min-1. In the assay with Rattus norvegicus [3], this molecule showed an Actvity of less than 25 mmHg. The “Delta MAP” value in the assay with Rattus norvegicus [1] was -26%.
`CC(C)(Cc1c[nH]c2ccccc12)NCC(O)COc1ccccc1[N+](=O)[O-]` (configuration not stated) returned an Activity in the assay filed under Rattus norvegicus [2] of 106 beats min-1. This molecule also yielded an Actvity with Rattus norvegicus [3] of less than 25 mmHg. Moreover, the “Delta MAP” value with Rattus norvegicus [1] is given as -38%.
As to `CC(C)(Cc1c[nH]c2ccccc12)NCC(O)COc1ccccc1C(N)=O` (configuration not stated), the Activity in the assay filed under Rattus norvegicus [2] was determined as 74 beats min-1. In the assay with Rattus norvegicus [3], this molecule yielded an Actvity of 44 mmHg. Also, the “Delta MAP” value with Rattus norvegicus [1] is recorded as -25%.
In assay [6], `CC(C)(Cc1c[nH]c2ccccc12)NCC(O)COc1ccccc1F` (configuration not stated) displayed an inhibition of 58%. The “Delta MAP” value with Rattus norvegicus [1] is given as -33%. The molecule further displayed an Actvity with Rattus norvegicus [7] of less than 25 mmHg.
On to `Cc1cccc(OCC(O)CNC(C)(C)Cc2c[nH]c3ccccc23)c1C` (configuration not stated), for which, in the assay on Rattus norvegicus [8], the Actvity was 44 mmHg. The inhibition in assay [6] is 79%. Also, in the assay with Rattus norvegicus [1], the “Delta MAP” value was determined as 8%.
In the assay on Rattus norvegicus [3], `CC(C)(Cc1c[nH]c2ccccc12)NCC(O)COc1ccccc1C1CCCCC1` (configuration not stated) registered an Actvity of less than 25 mmHg. Moreover, in the assay with Rattus norvegicus [1], the “Delta MAP” value turned out to be 18%.
For the molecule `Cc1cccc(C)c1OCC(O)CNC(C)(C)Cc1c[nH]c2ccccc12` (configuration not stated), the “Delta MAP” value with Rattus norvegicus [1] was -4%. In the assay on Rattus norvegicus [4], this molecule had an Actvity of less than 25 mmHg.
`CC(C)NCC(O)COc1cccc2[nH]ccc12` (configuration not stated) [PINDOLOL]: the Activity in the assay listed under Rattus norvegicus [2] was 120 beats min-1. In the assay with Rattus norvegicus [9], the Actvity is given as less than 25 mmHg. Further, in the assay on Rattus norvegicus [1], the “Delta MAP” value was -32%.
Take `CC(C)(Cc1c[nH]c2ccccc12)NCC(O)COc1ccccc1-c1ccccc1` (configuration not stated): in the assay with Rattus norvegicus [1], the “Delta MAP” value was determined as 12%. Further, the Actvity with Rattus norvegicus [4] was less than 25 mmHg.
`Cc1ccc(OCC(O)CNC(C)(C)Cc2c[nH]c3ccccc23)c(C)c1` (configuration not stated): in the assay with Rattus norvegicus [3], the Actvity came out at 34 mmHg. Moreover, the “Delta MAP” value in the assay on Rattus norvegicus [1] is 13%.
In the case of `Cc1cc(Cl)ccc1OCC(O)CNC(C)(C)Cc1c[nH]c2ccccc12` (configuration not stated), the “Delta MAP” value in the assay on Rattus norvegicus [1] was 11%.
